Hits are enriched below; roughly 2.3% of the tested compounds scored in any of these assays.
bovine MsrA act: activates bovine MsrA enzyme. activation, % at 10.6 µM. purified bovine MsrA, absorbance read-out. hit rate 0.3% among 360,000; in the data active means activation above about 7.5%;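 further: 0% = vehicle and 100% = reference activator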
MC4R barr agon: activates human MC4R beta-arrestin recruitment. P32245. U2OS MC4R beta-arrestin complementation, luminescence; percent of melanotan II response, DMSO zero. activation, % at 8.9 µM. hit rate 0.98% among 360,000. AID 540308;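 active means activation above a per-plate cutoff, the mean activation of sample wells on that plate plus 3 SD, cut at about 8% in these data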
Target sequence (P32245 whole entry, looked up): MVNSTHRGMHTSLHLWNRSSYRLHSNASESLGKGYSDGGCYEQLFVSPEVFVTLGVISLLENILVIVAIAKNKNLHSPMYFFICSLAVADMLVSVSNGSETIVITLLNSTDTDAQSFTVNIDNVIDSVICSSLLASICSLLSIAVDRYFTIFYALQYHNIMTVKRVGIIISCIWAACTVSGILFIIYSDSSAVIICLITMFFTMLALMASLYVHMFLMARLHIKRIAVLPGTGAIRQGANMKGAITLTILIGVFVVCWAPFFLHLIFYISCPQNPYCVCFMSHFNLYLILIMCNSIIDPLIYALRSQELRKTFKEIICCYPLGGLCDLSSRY
MC4R antagonist: blocks human MC4R cAMP signaling | inhibition, % at 6.5 µM | MC4R-expressing cells, MTII-stimulated cAMP, LANCE TR-FRET | P32245 | hit rate 0.48% among 360,000;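 active means inhibition above its plate's cutoff, the mean of tested wells on that plate plus 3 SD, cut at about 29% in these data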;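 further: 0% = Melanotan II alone and 100% = Melanotan II plus saturating MCL0020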
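Assay system: U2OS-MC4R stable cell line; Also added: Melanotan II; Technique: Eu-cAMP/anti-cAMP TR-FRET, emission 671 nm; Times: 30-min compound, 1-h challenge, 1-h detection, room temperature.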
MsrA inhibitor: bovine MsrA inhibition; purified bovine MsrA, absorbance read-out; inhibition, % at 15.5 µM; hit rate 0.75% among 360,000; AID 651718;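 further: 0% = vehicle wells with enzyme and 100% = reference inhibitor wells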
MsrA inh confirm: bovine MsrA inhibition, confirmed; purified bovine MsrA, absorbance read-out; inhibition, % at 15.5 µM; shares compounds with MsrA inhibitor; hit rate 41% among 2,300;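 further: coupled to thioredoxin reductase with NADPH and selenocystamine and DMSO as substrate; 0% = vehicle only and 100% = full effect of reference inhibitor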
* marks the source's active call; other numbers are inactive results; . = not tested or not shown. Unless noted, no stated cut-off is given here; in the data, active means inhibition above about 4.5%; inactive means the rest.

SMILES | bovine MsrA act | MC4R barr agon | MC4R antagonist | MsrA inhibitor | MsrA inh confirm
COc1cc(/C=N/NC(=O)c2ccc3c(c2)OCCO3)cc(Br)c1O | -4.8 | -2.9 | -2.8 | 5.2* | 5.3*
CCOC(=O)c1c(C)[nH]c(C(=O)OCC(=O)N2CCc3ccccc32)c1C | -2.6 | -1.7 | 2.6 | 0.2 | .
CC(=O)c1ccc(NC(=O)Nc2cccc(Cl)c2)cc1 | -4.3 | -1.6 | -1.5 | 0.7 | .
COc1ccc(C(=O)/C=C/Nc2cc(C)on2)cc1 | -5.0 | -1.4 | 6.6 | 6.6* | 6.2*
O=C(Nc1nc2ccccc2[nH]1)c1ccc(Br)o1 | -4.7 | 0.9 | 13.0 | 4.8* | 2.6
COc1ccc(NC(=O)C2CC(=O)N/C(=N/N=C/c3ccco3)S2)cc1 (stereo unspecified) | -7.6 | -1.2 | -6.4 | 5.1* | 5.1*
CCOC(=O)C1=C(c2ccccc2)OC(N)=C(C#N)C1c1ccco1 (stereo unspecified) | -4.3 | 1.0 | 12.6 | 6.3* | 3.0
COc1ccc(NS(=O)(=O)c2cccc(C(=O)NN=Cc3ccc(OC)cc3OC)c2)cc1 | 0.4 | 0.5 | -33.0 | 1.5 | .
O=C1NC(=O)/C(=C/c2ccc(O)cc2)S1 | -6.2 | 0.6 | 15.2 | 4.9* | 4.6*
O=C(N/N=C/c1cn(-c2ccccc2)nc1-c1ccc2c(c1)OCCO2)c1ccncc1 | -0.3 | 6.7 | 4.0 | 5.0* | 1.1
CCN(CC)c1ccc(/C=N/NC(=O)c2ccco2)cc1 | -7.0 | -2.0 | -27.1 | 5.2* | 4.5
O=C(N/N=C/c1ccc(O)c([N+](=O)[O-])c1)c1ccncc1 | -5.3 | -3.2 | -4.7 | 5.6* | 4.9*
CCCOc1c(OC)cccc1C1CC(=O)Nc2cc3c(cc21)OCO3 (stereo unspecified) | -3.7 | 1.1 | -0.6 | 5.1* | 4.7*
O=C(Nc1ccc2[nH]c(=S)sc2c1)c1ccccc1 | 0.1 | -3.0 | 3.6 | 5.1* | 2.3
COc1ccc(Cn2c(=O)[nH]c3cc(C(=O)NCCCN4CCCCCC4)ccc3c2=O)cc1 | -2.3 | -0.6 | 9.7 | -1.7 | .
COc1cc(/C=C/C(=O)O)ccc1O | -2.8 | -0.3 | 2.1 | 0.5 | .
CC(=O)c1ccc(N2CCN(C(=O)C(=O)c3cn(CC(=O)N4CCOCC4)c4ccccc34)CC2)cc1 | -5.0 | 0.3 | -6.1 | 6.8* | 5.6*
Cc1cc(=O)[nH]c(N/N=C/C=C/c2ccccc2)n1 | -8.3 | -0.6 | -17.2 | 10.6* | 4.3
Cc1ccc(S(=O)(=O)NCc2c(-c3ccccc3)noc2C)cc1 | -10.6 | 3.5 | 6.2 | 0.8 | .
CN(C)c1ccc(/C=N/NC(=O)c2nonc2N)cc1[N+](=O)[O-] | -4.7 | -1.6 | -2.3 | 4.9* | 4.2
CCCNC1=C(N(C(C)=O)c2cccc(F)c2)C(=O)c2ccccc2C1=O | -8.6 | 2.0 | -13.0 | 21.6* | 5.0*
COc1cccc(CC2(CO)CCN(Cc3cn(C)nc3C)CC2)c1 | 0.2 | -0.5 | -7.0 | 1.4 | .
COc1ccc(C=C2SC(=S)NC2=O)c(OC)c1OC | -16.1 | -0.1 | -9.3 | 4.8* | 1.7
COC(=O)CSc1nn(-c2ccc(F)cc2)c(=S)s1 | -2.2 | -1.5 | 13.2 | 5.2* | 2.3
Cc1cc(C(=O)N/N=C/c2ccc[nH]2)n[nH]1 | -5.9 | -0.4 | 22.8 | 5.3* | 4.1
SMILES | bovine MsrA act | MC4R barr agon | MC4R antagonist | MsrA inhibitor | MsrA inh confirm
COc1ccc(/C(C)=N/NC(=O)CNC(=O)c2cccs2)cc1OC | -4.0 | 1.0 | 8.0 | 0.5 | .
Cc1cc(N/N=C/c2ccco2)c2ccccc2n1 | -2.9 | -1.4 | 9.6 | 0.6 | .
CNS(=O)(=O)c1cccc(C(=O)OCC(=O)c2cc3ccccc3o2)c1 | -4.4 | -2.6 | 8.9 | 23.8* | 18.8*
CC(C(=O)N1CCN(c2ccc([N+](=O)[O-])cc2)CC1)N1C(=O)C2CC=CCC2C1=O (stereo unspecified) | -1.9 | -4.3 | 4.7 | 0.4 | .
CCc1ccc(-c2nn(Cc3ccccc3)cc2C(=O)NCC2CCCO2)cc1 (stereo unspecified) | -3.0 | -3.8 | 4.5 | 0.5 | .
COc1ccc(/C=C/C(=O)NC(=S)NNC(=O)c2cccnc2)cc1OC | -8.3 | -0.3 | 1.1 | 5.6* | 5.6*
CC(=O)c1ccc(NC(=O)/C(=C\c2ccco2)NC(=O)c2ccco2)cc1 | -6.6 | -2.7 | -4.1 | 5.7* | 5.4*
COc1cc(C(=O)N2CCN(Cc3ccccc3C(F)(F)F)CC2)cc(OC)c1OC | -10.5 | 0.6 | 4.7 | -0.9 | .
CN1CCN(C(=O)c2c(NC(=O)c3ccco3)sc3c2CCC(C(C)(C)C)C3)CC1 (stereo unspecified) | -3.5 | 0.5 | 1.0 | -0.7 | .
Cc1ccc(-n2nnc3c(=O)n(CC(N)=O)cnc32)cc1 | -0.1 | -1.2 | 8.8 | -1.2 | .
CCOC(=O)c1sc(N/N=C/c2ccc(N(C)C)cc2)nc1C | -6.1 | 0.0 | 4.2 | 2.1 | .
CCC(=O)N1CCN(CCN=CC2=C(O)CC(C)(C)CC2=O)CC1 | -3.4 | -1.6 | -1.2 | 1.6 | .
CSc1ccc(Cl)c(C(=O)NCCOc2cc(C)ccc2C(C)C)c1 | -5.2 | 1.6 | -1.4 | 0.3 | .
COc1ccc(NC(=O)/C=C/c2ccc(OC)c(OC)c2)cn1 | -6.1 | -2.4 | -1.5 | 6.8* | 4.5
O=C(CN1CCN(Cc2ccccc2)CC1)N/N=C/C=C/c1ccco1 | -9.1 | -1.7 | -8.9 | 5.8* | 4.5
CCn1c(C)nc2cc(C(=O)N/N=C/c3ccc(O)cc3)ccc21 | -2.4 | 0.0 | 11.1 | 5.0* | 3.6
C[C@@H]1ON(C)[C@H]2C[C@H]3c4[nH]c5c(-c6cccc(Cl)c6)cccc5c4CCN3C(=O)[C@@H]12 | . | . | . | 0.8 | .
COc1ccc(/C=C/C(=O)c2ccc(O)cc2)cc1 | -9.7 | 0.0 | -0.4 | 5.2* | 4.2
COc1cc(/C=C2/C(C)=C(C#N)c3nc(N)c(C#N)c(C)c32)ccc1OCC(=O)O | . | . | . | 5.0* | 2.3
NS(=O)(=O)c1ccc(NC(=O)/C=C/c2ccco2)cc1 | -9.8 | -3.9 | -1.4 | 4.5 | .
CSc1ccc(/C=N/Nc2nc(C)cc(=O)[nH]2)cc1 | -5.3 | -1.4 | 0.5 | 4.9* | 3.6
CCCc1nc(NCc2ccncc2)c2nnn(Cc3ccccc3F)c2n1 | -0.8 | 0.4 | 4.5 | -0.1 | .
COc1ccc(S(=O)(=O)Nc2cccc3c2O[C@H](CN(C)Cc2ccc(Cl)c(Cl)c2)[C@@H](C)CN([C@H](C)CO)C3=O)cc1 | -1.4 | 2.1 | 7.3 | -1.2 | .
CC(=O)Nc1sc2c(c1C(c1ccc(Cl)cc1)N1CCOCC1)CCCC2 (stereo unspecified) | 3.4 | -0.3 | 17.6 | -0.8 | .
O=C(CN(Cc1ccccc1)S(=O)(=O)c1ccccc1)N/N=C/c1ccc2c(c1)OCO2 | -0.6 | 3.6 | 9.7 | 0.4 | .
SMILES | bovine MsrA act | MC4R barr agon | MC4R antagonist | MsrA inhibitor | MsrA inh confirm
CSc1nnc(N2C(=O)C(O)=C(C(=O)c3ccco3)C2c2ccccc2)s1 (stereo unspecified) | -3.8 | 0.6 | 12.3 | 0.4 | .
O=Cc1ccc(-c2ccc(C(=O)O)cc2)o1 | -10.8 | -0.2 | 2.1 | 7.2* | 3.9
Cn1c(N)nc(N)c(NC=O)c1=O | -2.4 | . | . | 1.4 | .
O=C1CC(C(=O)Nc2ccccc2)S/C(=N\N=C\c2ccco2)N1 (stereo unspecified) | -5.8 | -1.0 | 1.6 | 5.0* | 5.4*
Cc1c(C(=O)Oc2ccc(-c3cnc4ccccc4n3)cc2)cccc1[N+](=O)[O-] | 0.3 | 2.8 | 5.6 | 1.2 | .
O=C(Nc1ccc(-c2nc3cc(Cl)ccc3c(=O)o2)cc1)c1ccco1 | -0.9 | -3.1 | 5.3 | 0.2 | .
Cc1ccc(N(C)S(=O)(=O)c2c[nH]c3ccc([N+](=O)[O-])cc23)cc1 | -1.4 | -2.8 | 10.5 | 5.8* | 1.5
CC1(C)CC(=O)c2sc(NS(=O)(=O)Cc3ccccc3)nc2C1 | -7.9 | -0.6 | 1.8 | 5.3* | 3.2

Compound activity deposited in PubChem by The Scripps Research Institute Molecular Screening Center.
